Calls of active or inactive are those of the source. No cut-off for these calls is given here.
How the values were obtained:
[1] = Cytotoxicity against human L02 cells assessed as cell viability at 0 to 50 uM incubated for 24 hrs by CCK-8 assay relative to control; type: cell-based; conditions: dose 0-50 µM, read-out: Activity
Outline: (§1)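 HUVEC and LO2 normal cells were cultured in RPMI-1640 or DMEM with 10% FBS at 37 °C, 5% CO2, and seeded at 3 × 10^4 cells/well. They were exposed for 24 h to graded concentrations. CCK-8 incubation was 3 h at 37 °C, with A450 read and viability expressed versus untreated control. Three independent experiments, mean ± SEM.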

Raji = test: Cytotoxicity against human Raji cells assessed as reduction in cell viability measured after 24 hrs by CCK-8 assay; type: functional, cell-based
Outline: (§2)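 Cells were grown in RPMI-1640 or high-glucose DMEM with 10% FBS at 37 °C, 5% CO2, and seeded at 3 × 10^4 cells/well. Exposure was 24 h across serial concentrations (0−1000 μM in the screen). […] Three independent experiments, mean ± SEM.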

MOLT-4 = test: Cytotoxicity against human MOLT-4 cells assessed as reduction in cell viability measured after 24 hrs by CCK-8 assay; type: functional, cell-based; conditions: MOLT-4, 24 h; outline: as §2
NB-4 = test: Cytotoxicity against human NB-4 cells assessed as reduction in cell viability measured after 24 hrs by CCK-8 assay; type: functional, cell-based; conditions: NB-4, 24 h; outline: as §2
[2] = biological target: T1, Glycogen synthase kinase-3 beta (Homo sapiens, UniProt P49841); test: Inhibition of recombinant human GSK-3beta using GS-2 peptide as substrate incubated for 30 mins in presence of ATP by kinase-glo luminescence assay
Target sequence in this assay (P49841 whole entry): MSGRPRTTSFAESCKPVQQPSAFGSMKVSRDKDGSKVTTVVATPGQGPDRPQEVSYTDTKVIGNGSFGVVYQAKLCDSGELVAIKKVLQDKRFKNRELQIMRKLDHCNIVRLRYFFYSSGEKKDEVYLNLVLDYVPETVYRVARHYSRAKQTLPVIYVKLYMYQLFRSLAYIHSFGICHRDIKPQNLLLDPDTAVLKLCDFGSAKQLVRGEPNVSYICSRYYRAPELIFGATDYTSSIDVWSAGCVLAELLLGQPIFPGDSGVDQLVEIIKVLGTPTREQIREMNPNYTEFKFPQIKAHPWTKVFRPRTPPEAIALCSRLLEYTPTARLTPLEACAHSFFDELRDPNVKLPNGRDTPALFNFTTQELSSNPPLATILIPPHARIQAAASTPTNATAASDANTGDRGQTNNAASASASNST

NB4-DR1 = test: Antiproliferative activity against human NB4-DR1 cells assessed as reduction in cell viability incubated for 24 hrs by CCK-8 assay; type: functional, cell-based; conditions: NB4-DR1, 24 h; outline: as §2
HL-60 = test: Cytotoxicity against human HL-60 cells assessed as reduction in cell viability measured after 24 hrs by CCK-8 assay; type: functional, cell-based; conditions: HL-60, 24 h; outline: as §2
[3] = Cytotoxicity against HUVEC assessed as cell viability at 0 to 50 uM incubated for 24 hrs by CCK-8 assay relative to control; type: cell-based; conditions: human, dose 0-50 µM, read-out: Activity; outline: as §1
[4] = biological target: Glycogen synthase kinase-3 alpha (Homo sapiens) (UniProt P49840); test: Inhibition of recombinant human GSK-3alpha at 100 uM by mobility shift assay relative to control
[5] = biological target: Proto-oncogene tyrosine-protein kinase receptor Ret (Homo sapiens) (UniProt P07949); test: Inhibition of RET (unknown origin) at 100 uM incubated for 60 mins by ELISA relative to control
Outline: (§3)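 Tyrosine kinase ELISA on plates precoated with poly(Glu,Tyr) 4:1 substrate. Reaction used 10 μM ATP in buffer (50 mM HEPES pH 7.4, 50 mM MgCl2, 0.5 mM MnCl2, 0.2 mM Na3VO4, 1 mM DTT) with compound in 1% DMSO. Purified kinase started the reaction, 60 min at 37 °C. Detection by anti-phosphotyrosine PY99 then HRP anti-mouse IgG with o-phenylenediamine/H2O2. Read at 490 nm; inhibition = [1 − A490/A490 control] × 100%.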

[6] = biological target: Platelet-derived growth factor receptor beta (Homo sapiens) (UniProt P09619); test: Inhibition of PDGFRbeta (unknown origin) at 100 uM incubated for 60 mins by ELISA relative to control; outline: as §3
Sequence of Platelet-derived growth factor receptor beta (Homo sapiens) (P09619 whole entry): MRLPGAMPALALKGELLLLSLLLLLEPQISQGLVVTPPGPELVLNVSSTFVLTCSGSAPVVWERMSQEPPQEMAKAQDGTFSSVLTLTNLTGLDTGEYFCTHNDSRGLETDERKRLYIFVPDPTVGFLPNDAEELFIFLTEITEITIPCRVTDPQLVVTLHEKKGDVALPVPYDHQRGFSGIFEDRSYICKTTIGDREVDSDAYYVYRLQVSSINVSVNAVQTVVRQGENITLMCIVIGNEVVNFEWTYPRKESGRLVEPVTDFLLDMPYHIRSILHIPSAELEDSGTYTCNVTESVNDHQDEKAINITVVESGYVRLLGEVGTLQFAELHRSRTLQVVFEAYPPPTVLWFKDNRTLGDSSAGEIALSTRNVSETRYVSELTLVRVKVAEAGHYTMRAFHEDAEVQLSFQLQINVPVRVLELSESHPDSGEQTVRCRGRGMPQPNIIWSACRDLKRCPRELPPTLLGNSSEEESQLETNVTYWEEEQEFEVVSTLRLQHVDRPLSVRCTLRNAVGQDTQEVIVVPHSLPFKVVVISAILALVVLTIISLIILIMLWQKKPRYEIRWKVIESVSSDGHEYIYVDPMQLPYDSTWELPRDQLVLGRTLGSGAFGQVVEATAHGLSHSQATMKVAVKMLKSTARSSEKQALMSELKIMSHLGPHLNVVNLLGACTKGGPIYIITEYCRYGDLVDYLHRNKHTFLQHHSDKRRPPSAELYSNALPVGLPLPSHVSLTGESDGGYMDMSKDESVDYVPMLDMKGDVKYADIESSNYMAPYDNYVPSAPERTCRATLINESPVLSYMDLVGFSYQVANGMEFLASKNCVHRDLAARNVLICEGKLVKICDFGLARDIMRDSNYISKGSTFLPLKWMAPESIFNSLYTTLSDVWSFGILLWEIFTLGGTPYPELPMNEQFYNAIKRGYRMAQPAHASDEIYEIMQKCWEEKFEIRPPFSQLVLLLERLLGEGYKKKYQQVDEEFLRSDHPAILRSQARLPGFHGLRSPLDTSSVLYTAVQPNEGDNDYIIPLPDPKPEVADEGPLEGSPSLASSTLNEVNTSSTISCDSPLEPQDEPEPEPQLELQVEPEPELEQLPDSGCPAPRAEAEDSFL

[7] = biological target: Vascular endothelial growth factor receptor 1 (Homo sapiens) (UniProt P17948); test: Inhibition of Flt-1 (unknown origin) at 100 uM incubated for 60 mins by ELISA relative to control; outline: as §3
[8] = biological target: Fibroblast growth factor receptor 1 (Homo sapiens) (UniProt P11362); test: Inhibition of FGFR1 (unknown origin) at 100 uM incubated for 60 mins by ELISA relative to control; outline: as §3
Sequence of Fibroblast growth factor receptor 1 (Homo sapiens) (P11362 22-822 limits assumed): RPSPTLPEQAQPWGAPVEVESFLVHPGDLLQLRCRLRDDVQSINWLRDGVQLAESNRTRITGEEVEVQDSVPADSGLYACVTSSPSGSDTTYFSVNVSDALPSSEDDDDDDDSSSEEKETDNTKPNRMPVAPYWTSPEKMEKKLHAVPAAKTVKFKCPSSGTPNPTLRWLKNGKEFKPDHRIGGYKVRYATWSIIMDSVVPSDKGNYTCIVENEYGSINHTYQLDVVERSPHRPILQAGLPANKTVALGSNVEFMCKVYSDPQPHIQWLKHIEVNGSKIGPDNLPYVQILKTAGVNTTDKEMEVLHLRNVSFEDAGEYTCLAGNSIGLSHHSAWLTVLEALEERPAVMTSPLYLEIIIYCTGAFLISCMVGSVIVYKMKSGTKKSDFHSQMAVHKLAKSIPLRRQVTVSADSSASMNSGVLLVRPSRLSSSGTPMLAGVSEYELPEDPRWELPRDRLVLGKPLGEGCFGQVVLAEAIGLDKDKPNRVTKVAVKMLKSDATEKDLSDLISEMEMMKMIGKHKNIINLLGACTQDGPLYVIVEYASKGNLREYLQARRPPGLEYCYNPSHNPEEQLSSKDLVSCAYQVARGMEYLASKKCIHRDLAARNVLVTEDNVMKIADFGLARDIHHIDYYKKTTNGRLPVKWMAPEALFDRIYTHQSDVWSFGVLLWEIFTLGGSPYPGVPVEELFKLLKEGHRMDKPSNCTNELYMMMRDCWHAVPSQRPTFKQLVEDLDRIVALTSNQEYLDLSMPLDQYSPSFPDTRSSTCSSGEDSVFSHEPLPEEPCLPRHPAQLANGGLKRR

[9] = Thiol reactivity of compound with mercaptoethanol measured after 24 hrs by 1H-NMR analysis; type: physicochemical
[10] = biological target: T1, Glycogen synthase kinase-3 beta; test: Non-competitive inhibition of recombinant human GSK-3beta at 2 to 4 uM using varying concentration of GS-2 as substrate incubated for 10 mins in presence of ATP by double reciprocal plot analysis; conditions: dose 2-4 µM
Target sequence in this assay (P49841 whole entry, looked up): as the sequence (P49841 whole entry) above

[11] = biological target: Platelet-derived growth factor receptor alpha (Homo sapiens) (UniProt P16234); test: Inhibition of PDGFRalpha (unknown origin) at 100 uM incubated for 60 mins by ELISA relative to control; outline: as §3
[12] = biological target: Receptor tyrosine-protein kinase erbB-4 (Homo sapiens) (UniProt Q15303); test: Inhibition of ERBB4 (unknown origin) at 100 uM incubated for 60 min by ELISA relative to control; outline: as §3
Sequence of Receptor tyrosine-protein kinase erbB-4 (Homo sapiens) (Q15303 whole entry): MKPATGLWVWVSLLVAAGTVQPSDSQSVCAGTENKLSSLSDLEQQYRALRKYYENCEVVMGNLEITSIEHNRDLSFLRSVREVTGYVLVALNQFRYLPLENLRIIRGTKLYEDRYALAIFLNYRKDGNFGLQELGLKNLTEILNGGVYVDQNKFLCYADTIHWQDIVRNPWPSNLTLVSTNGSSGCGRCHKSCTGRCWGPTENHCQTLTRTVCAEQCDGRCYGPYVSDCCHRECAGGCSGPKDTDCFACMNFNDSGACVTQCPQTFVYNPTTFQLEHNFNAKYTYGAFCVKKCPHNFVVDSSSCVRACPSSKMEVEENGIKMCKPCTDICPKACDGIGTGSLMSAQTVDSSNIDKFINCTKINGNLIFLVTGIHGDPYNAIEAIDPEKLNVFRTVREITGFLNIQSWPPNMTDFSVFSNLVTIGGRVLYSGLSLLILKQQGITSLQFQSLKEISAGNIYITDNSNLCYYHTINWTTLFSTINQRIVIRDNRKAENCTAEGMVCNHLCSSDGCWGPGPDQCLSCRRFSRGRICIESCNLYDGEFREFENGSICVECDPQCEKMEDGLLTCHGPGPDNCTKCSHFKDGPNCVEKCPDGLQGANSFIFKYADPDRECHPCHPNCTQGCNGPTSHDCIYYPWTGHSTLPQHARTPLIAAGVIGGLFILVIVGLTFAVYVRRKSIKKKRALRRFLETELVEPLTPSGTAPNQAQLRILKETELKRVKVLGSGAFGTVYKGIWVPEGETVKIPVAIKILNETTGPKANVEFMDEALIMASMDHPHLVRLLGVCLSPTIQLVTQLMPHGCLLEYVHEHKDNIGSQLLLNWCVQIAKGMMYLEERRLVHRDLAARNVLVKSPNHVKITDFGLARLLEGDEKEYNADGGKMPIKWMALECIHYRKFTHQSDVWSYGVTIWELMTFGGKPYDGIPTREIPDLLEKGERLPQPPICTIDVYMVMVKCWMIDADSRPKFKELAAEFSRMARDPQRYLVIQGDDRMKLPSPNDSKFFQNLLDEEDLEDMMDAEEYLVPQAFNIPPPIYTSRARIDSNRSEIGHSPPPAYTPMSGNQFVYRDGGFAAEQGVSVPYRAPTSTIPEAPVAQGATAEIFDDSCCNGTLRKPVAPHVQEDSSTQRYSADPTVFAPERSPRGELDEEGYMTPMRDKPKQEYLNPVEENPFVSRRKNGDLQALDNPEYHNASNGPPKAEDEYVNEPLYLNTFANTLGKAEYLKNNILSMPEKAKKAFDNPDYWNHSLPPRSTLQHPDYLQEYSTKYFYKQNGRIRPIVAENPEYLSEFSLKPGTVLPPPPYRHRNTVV

[13] = biological target: T1, Glycogen synthase kinase-3 beta; test: Irreversible inhibition of recombinant human GSK-3beta preincubated for upto 10 mins by double reciprocal plot analysis; conditions: time min <=10, TDE = time-dependent effect
Outline: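 Irreversibility tested in the Kinase-Glo GSK-3β assay. Inhibitor at 6.25 and 12.5 μM was preincubated with enzyme for 0, 5 or 10 min. Each point is the mean of two separate experiments done in triplicate.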
Target sequence in this assay (P49841 whole entry, looked up): as the sequence (P49841 whole entry) above

[14] = biological target: T1, Glycogen synthase kinase-3 beta; test: Non-competitive inhibition of recombinant human GSK-3beta using GS-2 peptide as substrate at 2 to 4 uM incubated for 10 mins in presence of varying levels of ATP by double reciprocal plot analysis; conditions: dose 2-4 µM
Target sequence in this assay (P49841 whole entry, looked up): as the sequence (P49841 whole entry) above

[15] = biological target: Mast/stem cell growth factor receptor Kit (Homo sapiens) (UniProt P10721); test: Inhibition of c-Kit (unknown origin) at 100 uM incubated for 60 mins by ELISA relative to control; outline: as §3
Sequence of Mast/stem cell growth factor receptor Kit (Homo sapiens) (P10721 whole entry): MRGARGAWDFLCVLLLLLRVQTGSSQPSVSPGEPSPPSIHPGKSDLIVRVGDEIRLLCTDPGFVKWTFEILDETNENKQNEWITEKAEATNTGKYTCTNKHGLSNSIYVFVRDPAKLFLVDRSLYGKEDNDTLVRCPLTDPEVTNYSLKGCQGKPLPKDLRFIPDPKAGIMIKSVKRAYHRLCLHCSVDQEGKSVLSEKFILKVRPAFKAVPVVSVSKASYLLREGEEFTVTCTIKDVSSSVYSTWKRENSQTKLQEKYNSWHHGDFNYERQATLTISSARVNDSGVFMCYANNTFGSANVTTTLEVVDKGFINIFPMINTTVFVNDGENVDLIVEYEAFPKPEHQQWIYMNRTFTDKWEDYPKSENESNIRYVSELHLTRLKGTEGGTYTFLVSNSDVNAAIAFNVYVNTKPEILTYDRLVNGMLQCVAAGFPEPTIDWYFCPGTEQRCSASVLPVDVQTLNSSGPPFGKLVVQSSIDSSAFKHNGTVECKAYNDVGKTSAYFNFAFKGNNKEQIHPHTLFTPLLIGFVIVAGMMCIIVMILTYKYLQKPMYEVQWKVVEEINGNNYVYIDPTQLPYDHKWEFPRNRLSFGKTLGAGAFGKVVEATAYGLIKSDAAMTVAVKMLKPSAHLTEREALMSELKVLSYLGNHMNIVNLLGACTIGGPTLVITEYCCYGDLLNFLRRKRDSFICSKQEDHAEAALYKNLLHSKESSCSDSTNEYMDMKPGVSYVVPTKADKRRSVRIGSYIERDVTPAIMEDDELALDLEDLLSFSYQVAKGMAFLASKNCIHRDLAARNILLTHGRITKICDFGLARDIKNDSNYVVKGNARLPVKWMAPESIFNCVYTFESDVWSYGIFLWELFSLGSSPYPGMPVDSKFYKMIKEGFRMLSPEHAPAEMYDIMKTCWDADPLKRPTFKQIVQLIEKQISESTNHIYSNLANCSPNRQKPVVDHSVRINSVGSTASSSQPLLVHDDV

[16] = biological target: Vascular endothelial growth factor receptor 2 (Homo sapiens) (UniProt P35968); test: Inhibition of KDR (unknown origin) at 100 uM incubated for 60 mins by ELISA relative to control; outline: as §3
Homo sapiens = species on record: Homo sapiens; test: Inhibition of PKA (unknown origin) at 100 uM incubated for 60 mins by Millipore Kinase Profiler service relative to control
[17] = biological target: Casein kinase 2 (Homo sapiens) (UniProt P67870+P68400+P19784+Q8NEV1); test: Inhibition of CK2 (unknown origin) at 100 uM incubated for 60 mins by Millipore Kinase Profiler service relative to control
[18] = biological target: Fibroblast growth factor receptor 1 (Homo sapiens) (UniProt P11362); test: Inhibition of FGFR1 (unknown origin) incubated for 60 mins by ELISA; conditions: dose 100.0 µM

Row | Compound | IC50 (Raji) | IC50 (MOLT-4) | IC50 (NB-4) | IC50 [2] | IC50 (HL-60) | inhibition [4] | further results
1 | C=CC(=O)N1C(=O)CC(c2ccc(C(=O)OC)cc2)Sc2ccccc21 (stereo not drawn) | 89.6 µM | 79.6 µM | 24.4 µM | 6 µM | 102 µM | – | viability at 24 h, up to 50 µM [1]: > 80%; IC50 (NB4-DR1): 93.1 µM; viability at 24 h, up to 50 µM [3]: > 80%
2 | CCC(=O)N1C(=O)CC(c2cccs2)Sc2ccccc21 (stereo not drawn) | – | – | – | > 100 µM | – | – | –
3 | C=CC(=O)N1C(=O)CC(c2ccc(C)cc2)Sc2ccccc21 (stereo not drawn) | 75.5 µM | 87.6 µM | 37.3 µM | 4.8 µM | 94.4 µM | 30% | –
4 | C=CC(=O)N1C(=O)CC(c2ccccc2)Sc2ccccc21 (stereo not drawn) | 74 µM | 85.9 µM | 35.5 µM | 6.6 µM | 97.4 µM | – | inhibition [5]: 0%; inhibition [6]: 2.7%; inhibition [7]: 1.7%; inhibition [8]: 0%; Drug metabolism [9]: Metabolite_Detected; inhibition [10]: Active; inhibition [11]: 6.5%; inhibition [12]: 0%; inhibition [13]: Tde; inhibition [14]: Active; inhibition [15]: 26.9%; inhibition [16]: 0%
5 | C=CC(=O)N1C(=O)CCSc2ccccc21 | 581 µM | 565 µM | 22.4 µM | 17 µM | 44.8 µM | – | –
6 | C=CC(=O)N1C(=O)CC(C)Sc2ccccc21 (stereo not drawn) | 837 µM | 730 µM | 227 µM | 20 µM | 199 µM | – | –
7 | C=CC(=O)NCCN1C(=O)CC(c2ccccc2)Sc2ccccc21 (stereo not drawn) | – | – | – | > 100 µM | – | – | –
8 | C=CC(=O)N1C(=O)CC(c2ccc(Cl)cc2)Sc2ccccc21 (stereo not drawn) | 18.4 µM | 82.4 µM | 22.6 µM | 6.7 µM | 95.7 µM | 46.7% | inhibition [5]: 73.9%; inhibition [6]: 0%; viability at 24 h, up to 50 µM [1]: > 80%; inhibition (Homo sapiens): 7%; inhibition [7]: 7.4%; inhibition [8]: 88.3%; inhibition [11]: 11.1%; inhibition [12]: 0%; inhibition [17]: 8%; IC50 (NB4-DR1): 48.3 µM; inhibition [15]: 14%; viability at 24 h, up to 50 µM [3]: > 80%; inhibition [16]: 0%
9 | C=CC(=O)N1C(=O)CC(c2ccc(-c3ccccc3)cc2)Sc2ccccc21 (stereo not drawn) | 56.3 µM | 97.5 µM | 57.7 µM | 5.8 µM | 118 µM | 13.4% | –
10 | C=CC(=O)Nc1ccc(C2CC(=O)Nc3ccccc3S2)cc1 (stereo not drawn) | – | – | – | > 100 µM | – | – | –
11 | C=CC(=O)N1C(=O)CC(c2ccc(C#N)cc2)Sc2ccccc21 (stereo not drawn) | 84.5 µM | 88.7 µM | 62.4 µM | 6.2 µM | 115 µM | 92.9% | –
12 | C=CC(=O)N1C(=O)CC(c2ccc(OC)cc2)Sc2ccccc21 (stereo not drawn) | 43.2 µM | 83.2 µM | 32.9 µM | 6.2 µM | 92.1 µM | – | –
13 | C=CC(=O)N1C(=O)CC(c2ccc([N+](=O)[O-])cc2)Sc2ccccc21 (stereo not drawn) | 34.8 µM | 91.5 µM | 37.6 µM | 7.5 µM | 107 µM | 50.7% | –
14 | C=CC(=O)N1C(=O)CC(c2ccc(N3CCOCC3)cc2)Sc2ccccc21 (stereo not drawn) | 56.2 µM | 65 µM | 42.4 µM | 15 µM | 98 µM | – | –
15 | C=CC(=O)N1C(=O)CC(c2cccs2)Sc2ccccc21 (stereo not drawn) | 659 µM | 557 µM | 765 µM | 4.9 µM | 695 µM | – | inhibition [5]: 0%; inhibition [6]: 7.8%; inhibition (Homo sapiens): 22%; inhibition [7]: 0%; inhibition [8]: 18.8%; inhibition [11]: 0%; inhibition [12]: 0%; inhibition [17]: 0%; inhibition [15]: 26.3%; inhibition [16]: 3.1%
16 | C=CC(=O)N1C(=O)CC(c2cccc(Cl)c2)Sc2ccccc21 (stereo not drawn) | 47.1 µM | 77.5 µM | 31.7 µM | 4 µM | 93.1 µM | – | –
17 | C=CC(=O)N1C(=O)CC(c2ccc(Br)cc2)Sc2ccccc21 (stereo not drawn) | 51.3 µM | 106 µM | 59.4 µM | 6.4 µM | 126 µM | 33.4% | –
18 | Cc1ccc(C(=O)Nc2ccc(CN3CCN(C)CC3)c(C(F)(F)F)c2)cc1C#Cc1cnc2cccnn12 | – | – | – | – | – | – | IC50 [18]: 0.0007 µM
19 | [Cl-].[Li+] [CHLOROLITHIUM] | – | – | 5320 µM | – | – | – | IC50 (NB4-DR1): 42500 µM
20 | C=CC(=O)N1C(=O)CC(c2ccccc2Cl)Sc2ccccc21 (stereo not drawn) | 50.4 µM | 80.3 µM | 33.8 µM | 2.5 µM | 91.4 µM | 61.8% | –
21 | C=CC(=O)N1C(=O)CC(c2ccc(C(F)(F)F)cc2)Sc2ccccc21 (stereo not drawn) | 47.6 µM | 76.3 µM | 38.6 µM | 15 µM | 106 µM | 20% | –
22 | C=CC(=O)N1C(=O)CC(c2ccccc2C(F)(F)F)Sc2ccccc21 (stereo not drawn) | 50.3 µM | 84.4 µM | 35.2 µM | 2.8 µM | 96.4 µM | 32% | –

Reference: ChEMBL document CHEMBL5036319, “Discovery of Novel Benzothiazepinones as Irreversible Covalent Glycogen Synthase Kinase 3β Inhibitors for the Treatment of Acute Promyelocytic Leukemia” (J Med Chem, 2021)
